Laboratory results from ChEMBL document CHEMBL1152954, “Discovery, characterization and comparison of inhibitors of Bacillus anthracis and Staphylococcus aureus replicative DNA helicases” (Bioorg Med Chem, 2009).
≈ marks a conversion by molar mass, not a printed value. Calls of active or inactive are those of the source. No cut-off for these calls is given here.

Experiments:
HeLa = experiment: Cytotoxicity against human HeLa cells by MTT assay; format: cell-based
Staphylococcus aureus [1] = experiment: Antibacterial activity against Staphylococcus aureus Smith by broth microdilution method; format: functional
Bacillus anthracis [2] = experiment: Antibacterial activity against permeabilized polA-deficient Bacillus anthracis Sterne assessed as inhibition of DNA replication by cell based assay; format: functional, organism-based
In short: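 ATP-dependent DNA replication measured in permeabilized ΔpolA B. anthracis Sterne cells by a modified Brown et al. method, testing whether compounds block an intact replisome.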

Bacillus anthracis [3] = experiment: Antibacterial activity against Bacillus anthracis Sterne by broth microdilution method; format: functional
DnaC helicase = biological target: T1, DnaC helicase (Staphylococcus aureus, UniProt Q9AQH7); experiment: Inhibition of Staphylococcus aureus Smith DNA helicase DnaC assessed as strand unwinding after 30 mins by FRET assay
T1 sequence (Q9AQH7 whole entry): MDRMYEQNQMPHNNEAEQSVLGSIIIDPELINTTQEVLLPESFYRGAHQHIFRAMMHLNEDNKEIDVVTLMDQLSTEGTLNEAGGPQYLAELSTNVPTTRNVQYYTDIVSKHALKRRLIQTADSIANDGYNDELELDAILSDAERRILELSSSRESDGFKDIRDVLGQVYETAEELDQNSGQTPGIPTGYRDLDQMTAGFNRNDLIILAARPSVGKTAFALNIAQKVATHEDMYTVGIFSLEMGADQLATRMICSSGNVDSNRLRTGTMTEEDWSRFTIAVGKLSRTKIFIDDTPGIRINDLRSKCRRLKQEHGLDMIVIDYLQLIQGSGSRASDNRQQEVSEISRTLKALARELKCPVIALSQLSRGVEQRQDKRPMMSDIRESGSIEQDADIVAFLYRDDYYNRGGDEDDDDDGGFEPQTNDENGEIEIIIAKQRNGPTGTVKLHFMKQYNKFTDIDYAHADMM

[4] = Selectivity ratio of IC50 for Staphylococcus aureus Smith DNA helicase DnaC to IC50 for Bacillus anthracis DNA helicase DnaB
Bacillus licheniformis = experiment: Antibacterial activity against Bacillus licheniformis ATCC 14580 by broth microdilution method; format: functional; settings: DSM 13=ATCC 14580
Bacillus cereus = experiment: Antibacterial activity against Bacillus cereus ATCC 4342 by broth microdilution method; format: functional
Staphylococcus aureus [5] = experiment: Antibacterial activity against methicillin-resistant Staphylococcus aureus isolate 1094 by broth microdilution method; format: functional
Bacillus subtilis [6] = experiment: Inhibition of Bacillus subtilis DNA gyrase up to 50 uM by gel mobility assay
In short: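 B. subtilis DNA gyrase activity measured by a published gel mobility assay; compounds tested up to 50 μM.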

Priestia megaterium = experiment: Antibacterial activity against Bacillus megaterium ATCC 12872 by broth microdilution method; format: functional
Escherichia coli [7] = experiment: Antibacterial activity against TolC deficient Escherichia coli 701 by broth microdilution method; format: functional
[8] = system: Geobacillus stearothermophilus; experiment: Antibacterial activity against Bacillus stearothermophilus ATCC 12980 by broth microdilution method; format: functional
Bacillus thuringiensis = experiment: Antibacterial activity against Bacillus thuringiensis ATCC 10792 by broth microdilution method; format: functional
Enterococcus faecalis [9] = experiment: Antibacterial activity against vancomycin-resistant Enterococcus faecalis ATCC 51575 by broth microdilution method; format: functional
Escherichia coli [10] = experiment: Antibacterial activity against Escherichia coli 700 expressing […] gene by broth microdilution method; format: functional
Staphylococcus aureus [11] = experiment: Antibacterial activity against Staphylococcus aureus ATCC 25923 by broth microdilution method; format: functional
Bacillus subtilis [12] = experiment: Antibacterial activity against Bacillus subtilis BD54 by broth microdilution method; format: functional
Enterococcus faecalis [13] = experiment: Antibacterial activity against Enterococcus faecalis ATCC 29212 by broth microdilution method; format: functional

| Structure (SMILES) | CC50 (HeLa) [µM] | MIC (Staphylococcus aureus [1]) [µM] | IC50 (Bacillus anthracis [2]) [µM] | MIC (Bacillus anthracis [3]) [µM] | IC50 (DnaC helicase) [µM] | other results |
| --- | --- | --- | --- | --- | --- | --- |
| COc1cc(/C=C2\SC(=S)N(c3cccc(Cl)c3)C2=O)cc(OC)c1O | > 100 | > 100 | 30 | > 100 | 3 | – |
| COc1cc(/C=C2\SC(=S)N(c3ccc(Cl)cc3)C2=O)cc(OC)c1O | > 100 | > 100 | 73 | > 100 | 2 | – |
| Cc1nc(-c2c[nH]c(C(=O)O)c2)cs1 | > 100 | > 100 | > 100 | > 100 | 12 | – |
| Cc1ccc(C)n1-c1ccc(SCC(=O)O)cc1 | > 100 | > 100 | – | > 100 | 4 | – |
| COc1cc(/C=C2\SC(=S)N(c3cccc(C(F)(F)F)c3)C2=O)cc(OC)c1O | > 100 | > 100 | 95 | > 100 | 4 | – |
| Nn1c(Cc2ccccc2F)nnc1SCc1cc(=O)oc2cc(O)c(O)cc12 | > 100 | > 100 | 100 | > 100 | 15 | Ratio IC50 [4]: 2 |
| Cc1c(Cc2ccccc2)c(=O)oc2c(O)c(O)ccc12 | 10 | 24 (≈ 6.78 µg/mL) | 10 | 20 (≈ 5.65 µg/mL) | 42 | Ratio IC50 [4]: 2 |
| COc1ccc(Nc2nc(N)nc(-c3cc4ccccc4o3)n2)cc1 | 4 | > 100 | > 100 | > 100 | 21 | – |
| Cc1noc(NS(=O)(=O)c2ccc(NC(=O)CSc3nnc(-c4ccccc4)c(-c4ccccc4)n3)cc2)c1C | 68 | 75 (≈ 43 µg/mL) | 61 | 50 (≈ 28.6 µg/mL) | 47 | MIC (Bacillus licheniformis): 57.3 µg/mL (≈ 100 µM); MIC (Bacillus cereus): 57.3 µg/mL (≈ 100 µM); MIC (Staphylococcus aureus [5]): 57.3 µg/mL (≈ 100 µM); inhibition (Bacillus subtilis [6]): inactive; MIC (Priestia megaterium): 57.3 µg/mL (≈ 100 µM); MIC (Escherichia coli [7]): 28.7 µg/mL (≈ 50.1 µM); MIC [8]: 57.3 µg/mL (≈ 100 µM); MIC (Bacillus thuringiensis): 57.3 µg/mL (≈ 100 µM); MIC (Enterococcus faecalis [9]): > 60 µg/mL; MIC (Escherichia coli [10]): > 60 µg/mL; MIC (Staphylococcus aureus [11]): 43 µg/mL (≈ 75.1 µM); MIC (Bacillus subtilis [12]): > 60 µg/mL; MIC (Enterococcus faecalis [13]): > 60 µg/mL |
